Test results from PMC3285107 (ACS medicinal chemistry letters, 2012).
Entries after “also recorded” stand apart in the source; their conditions may differ.

How the values were obtained:
[1] = tested on: M3 muscarinic receptors in HEK293T cells; experiment: Carbachol-stimulated Ca2+ transient; format: cell-based; conditions: compound 10 μM, carbachol 10 nM, HEK cells with human M3 receptor
Outline: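 HEK-293 cells stably expressing human M3 muscarinic receptor, plated overnight, then loaded with Fluo4-NW for 30 min at 37 °C. Test compound added at 10 μM (1% DMSO). After […] minutes, baseline fluorescence read on a plate reader. Carbachol (10 nM final) injected, and the rise in intracellular Ca2+ expressed as percentage of baseline Ca2+ level.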

[2] = tested on: cysteine protease papain; conditions: result in words; cited from earlier work
[3] = tested on: RGS4; experiment: FCPIA: inhibition of Gαo binding to RGS4; conditions: for activity at RGS4: result in words
Outline: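 Primary FCPIA screen for inhibition of Gαo binding to RGS4, run in parallel against RGS8, its closest sequence relative, to assess selectivity. IC50 values are averages of two independent experiments. Calculated ΔpIC50 mean error: 0.2 for RGS4, 0.14 for RGS8.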

[4] = Aqueous solubility; format: physicochemical; conditions: result in words

RGS4, sequence (P49798 whole entry): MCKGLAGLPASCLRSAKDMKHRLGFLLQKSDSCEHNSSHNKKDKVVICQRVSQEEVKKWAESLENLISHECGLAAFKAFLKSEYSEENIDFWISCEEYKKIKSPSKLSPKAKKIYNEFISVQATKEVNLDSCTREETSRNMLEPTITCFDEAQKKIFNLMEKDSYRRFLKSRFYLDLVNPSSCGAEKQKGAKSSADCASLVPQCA

## Cc1ccc(-n2sc(=O)n(Cc3ccc(F)cc3)c2=O)cc1 [1a]
[1]
  effect on carbachol-induced Ca2+ transient: nearly completely abolished
[2]
  inhibition of papain: failing to inhibit

## Cc1ccc(Cn2sc(=O)n(Cc3ccc(F)cc3)c2=O)cc1 [1i]
[3]
  selectivity for RGS4 versus RGS8: near three orders of magnitude

## Cc1ccc(Cn2sc(=O)n(Cc3ccccc3)c2=O)cc1 [2i]
[3]
  selectivity for RGS4 versus RGS8: near three orders of magnitude

## CCCCn1c(=O)sn(CC)c1=O [11b]
[1]
  effect on carbachol-induced Ca2+ transient: no effect; also recorded: no calcium transient
[4]
  aqueous solubility: high solubility; also recorded: excellent aqueous solubility

## Cc1ccc(-n2sc(=O)n(Cc3ccc(Cl)cc3)c2=O)cc1 [compound 3]
[3]
  selectivity for RGS4 versus RGS8: > 1000 fold

## Cc1ccc(Cn2c(=O)sn(-c3ccc(C)cc3)c2=O)cc1 [compound 4]
[3]
  selectivity for RGS4 versus RGS8: > 1000 fold

## Cc1ccc(-n2sc(=O)n(Cc3cccc(Cl)c3)c2=O)cc1 [compound 5]
[3]
  selectivity for RGS4 versus RGS8: > 1000 fold

## COc1ccc(Cn2c(=O)sn(-c3ccc(C)cc3)c2=O)cc1 [compound 7]
[3]
  selectivity for RGS4 versus RGS8: > 1000 fold

## CCn1sc(=O)n(CCOC)c1=O [compound 13]
[1]
  effect on carbachol-induced Ca2+ transient: no effect
[4]
  aqueous solubility: further improved solubility
[3]
  selectivity for RGS4 versus RGS8: > 600 fold

## Cc1ccc(CN2C(=O)CN(c3ccc(C)cc3)C2=O)cc1 [compound 14]
[3]
  activity at RGS4: neither 14 or 15 displayed activity

## Cc1ccc(C2=CC(=O)N(Cc3ccccc3)C2=O)cc1 [compound 15]
[3]
  activity at RGS4: neither 14 or 15 displayed activity
